According to ChEMBL document CHEMBL2169845 (J Med Chem, 2012):
pIC50, pKi: −log10 of the molar value. Calls of active or inactive are those of the source.

Experiments:
[1] = Inhibition of c-terminally truncated N-terminal 8xHis-tagged human Bcl-xL deletion mutant expressed in Escherichia coli BL21 (DE3) after 2 hrs by fluorescence polarization assay
[2] = target: T1, Apoptosis regulator Bcl-2 (Homo sapiens, UniProt P10415)
[3] = target: T1, Apoptosis regulator Bcl-2; test: Inhibition of N-terminal 6xHis-tagged human Bcl-2 expressed in Escherichia coli BL21 (DE3) after 2 hrs by fluorescence polarization assay
[4] = system: NCI-H1417; test: Cytotoxicity against human H1417 cells assessed as growth inhibition after 4 days by WST-8 assay; type: functional, cell-based; conditions: NCI-H1417, 96 h
[5] = Cytotoxicity against human NCI-H146 cells assessed as growth inhibition after 4 days by WST-8 assay; type: functional, cell-based; conditions: NCI-H146, 96 h
[6] = system: NCI-H146; test: Induction of apoptosis in human NCI-H146 cells assessed as cell viability after 24 hrs by trypan blue exclusion assay; type: functional, cell-based
Outline: (§1)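 H146 cells exposed to a range of compound concentrations for 24 hr, then harvested and stained with trypan blue. Cells staining blue or looking morphologically unhealthy were scored as dead. At least 100 cells counted per sample.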

[7] = system: NCI-H146; test: Induction of apoptosis in human NCI-H146 cells assessed as cell viability at 30 to 100 nM after 24 hrs by trypan blue exclusion assay; type: functional; outline: as §1
[8] = system: NCI-H146; test: Induction of apoptosis in human NCI-H146 cells assessed as caspase 3 activation at 30 nM after 24 hrs by Western blot analysis; type: functional, cell-based
Outline: (§2)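 H146 cells treated for 24 hr, then lysed on ice for 20 min in RIPA buffer with PMSF and protease inhibitors. Cleared lysates normalized by protein assay and run on 4–20% SDS-PAGE, then blotted to PVDF. Probed with rabbit antibodies to PARP and caspase-3 (cleaved forms detected), GAPDH as loading control, with HRP chemiluminescence detection.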

[9] = system: NCI-H146; test: Induction of apoptosis in human NCI-H146 cells assessed as PARP cleavage at 30 nM after 24 hrs by Western blot analysis; type: functional, cell-based; outline: as §2
[10] = system: NCI-H146; test: Induction of apoptosis in human NCI-H146 cells assessed as caspase 3 activation at 10 nM after 24 hrs by Western blot analysis; type: functional, cell-based; outline: as §2
[11] = system: Mus musculus; test: Toxicity in SCID mouse assessed as body weight loss at 50 mg/kg, iv administered 5 days per week for 2 weeks relative to vehicle-treated control; type: organism-based; design: dose 50 mg/kg, route intravenous; conditions: in vivo
Outline: (§3)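 Tolerability tested in SCID mice given daily i.v. doses, 5 days a week for 2 weeks. Body weight loss tracked against a 10% threshold.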

[12] = system: NCI-H146; test: Induction of apoptosis in human NCI-H146 cells xenografted in SCID mouse assessed as caspase 3 cleavage at 25 mg/kg, iv after 3 to 24 hrs by Western blot analysis; type: functional, organism-based; design: dose 25 mg/kg
Outline: (§4)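 SCID mice bearing H146 xenografts (100–200 mm3) received one i.v. dose, with a vehicle control group. Tumors harvested at 3, 6 and 24 h. PARP cleavage and caspase-3 cleavage assessed by Western blot.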

[13] = Antitumor activity against human NCI-H146 cells xenografted in SCID mouse assessed as tumor free incidence at 25 mg/kg, iv measured on day 58 post tumor implantation; type: functional
Outline: (§5)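 SCID mice bearing H146 xenografts randomized at 40–110 mm3 tumor volume (mean 70 mm3), 8 per group. Dosed intravenously, daily, 5 days a week for 2 weeks, with a vehicle control group. Tumor size and body weight measured 3 times weekly during dosing and twice weekly afterwards. Tumor volumes reported as mean ± SEM.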

[14] = system: NCI-H146; test: Antitumor activity against human NCI-H146 cells xenografted in SCID mouse assessed as tumor free incidence at 25 mg/kg, iv measured on day 47 post tumor implantation; type: functional, organism-based; design: dose 25 mg/kg; outline: as §5
[15] = system: NCI-H146; test: Induction of apoptosis in human NCI-H146 cells xenografted in SCID mouse assessed as PARP cleavage at 25 mg/kg, iv after 3 to 6 hrs by Western blot analysis; type: functional, organism-based; design: dose 25 mg/kg; outline: as §4
[16] = system: Mus musculus; test: Toxicity in SCID mouse assessed as body weight loss at 25 mg/kg, iv administered 5 days per week for 2 weeks relative to vehicle-treated control; type: organism-based; design: dose 25 mg/kg, route intravenous; conditions: in vivo; outline: as §3
[17] = Toxicity in iv dosed SCID mouse administered 5 days per week for 2 weeks; type: organism-based; conditions: in vivo
[18] = system: NCI-H146; test: Induction of apoptosis in human NCI-H146 cells assessed as PARP cleavage at 10 nM after 24 hrs by Western blot analysis; type: functional, cell-based; outline: as §2
[19] = system: NCI-H146; test: Induction of apoptosis in human NCI-H146 cells assessed as cell viability at 10 nM after 24 hrs by trypan blue exclusion assay; type: functional; conditions: NCI-H146, 24 h, read-out: Activity
Outline: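 H146 small-cell lung cancer cells exposed to serial compound concentrations for 24 hr, then collected and stained with trypan blue. Blue-stained or morphologically unhealthy cells were scored as dead, with at least 100 cells counted per sample.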

[20] = system: NCI-H146; test: Antitumor activity against human NCI-H146 cells xenografted in SCID mouse assessed as tumor regression at 25 mg/kg, iv administered 5 days per week for 2 weeks; type: functional, organism-based; design: dose 25 mg/kg; outline: as §5

T1 sequence (P10415 whole entry): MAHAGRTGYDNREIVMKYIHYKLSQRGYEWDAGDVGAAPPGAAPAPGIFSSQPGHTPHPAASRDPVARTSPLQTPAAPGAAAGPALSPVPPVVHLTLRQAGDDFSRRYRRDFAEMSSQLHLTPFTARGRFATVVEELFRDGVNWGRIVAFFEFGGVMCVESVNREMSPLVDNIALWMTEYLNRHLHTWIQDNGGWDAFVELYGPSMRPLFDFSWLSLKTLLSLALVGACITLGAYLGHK

Row | SMILES | pIC50 [1] | pKi [2] | pIC50 [3] | other results
1 | Cc1c(C(=O)NCCCN2CCN(C)CC2)c(-c2cccc(N3CCN(c4ccc(NS(=O)(=O)c5cccc(Cl)c5)cc4)CC3)c2)c(-c2ccc(Cl)cc2)n1C | 5.97 |  |  | 
2 | Cc1c(C(=O)NCCCN2CCN(C)CC2)c(-c2cccc(N3CCN(c4ccc(NS(=O)(=O)c5cccc([N+](=O)[O-])c5)cc4)CC3)c2)c(-c2ccc(Cl)cc2)n1C | 6.88 |  |  | 
3 | Cc1c(C(=O)NCCCN2CCN(C)CC2)c(-c2cccc(N3CCN(c4ccc(NS(=O)(=O)c5cccc(Br)c5)cc4)CC3)c2)c(-c2ccc(Cl)cc2)n1C | 6.30 |  |  | 
4 | Cc1c(C(=O)O)c(-c2cccc(N3CCN(c4ccc(NS(=O)(=O)c5ccc(N[C@H](CCN(C)C)CSc6ccccc6)c([N+](=O)[O-])c5)cc4)CC3)c2)c(-c2ccc(Cl)cc2)n1C |  | > 9.00 |  | 
5 | Cc1c(C(=O)O)c(-c2cccc(N3CCN(c4ccc(NS(=O)(=O)c5ccc(N[C@H](CCN(C)C)CSc6ccccc6)c(S(=O)(=O)C(F)(F)F)c5)cc4)CC3)c2)c(-c2ccc(Cl)cc2)n1C | 8.29 | 8.68 | 8.04 | 
6 | Cc1c(C(=O)NCCCN2CCN(C)CC2)c(-c2cccc(N3CCN(c4ccc(NS(=O)(=O)c5cccc(S(=O)(=O)C6CC6)c5)cc4)CC3)c2)c(-c2ccc(Cl)cc2)n1C | 5.99 |  |  | 
7 | Cc1c(C(=O)NCCCN2CCN(C)CC2)c(-c2cccc(N3CCN(c4ccc(NS(=O)(=O)c5cccc(OC(F)(F)F)c5)cc4)CC3)c2)c(-c2ccc(Cl)cc2)n1C | 5.78 |  |  | 
8 | Cc1c(C(=O)NCCCN2CCN(C)CC2)c(-c2cccc(N3CCN(c4ccc(NS(=O)(=O)c5cccc(F)c5)cc4)CC3)c2)c(-c2ccc(Cl)cc2)n1C | 5.88 |  |  | 
9 | Cc1c(C(=O)NCCCN2CCN(C)CC2)c(-c2cccc(N3CCN(c4ccc(NS(=O)(=O)c5cccc(C(C)(C)C)c5)cc4)CC3)c2)c(-c2ccc(Cl)cc2)n1C | 6.13 |  |  | 
10 | Cc1c(C(=O)O)c(-c2cccc(N3CCN(c4ccc(NS(=O)(=O)c5ccc(N[C@H](CCN6CCC(C)(O)CC6)CSc6ccccc6)c(S(=O)(=O)C(F)(F)F)c5)cc4)CC3)c2)c(-c2ccc(Cl)cc2)n1C | 7.66 | 8.34 | 7.73 | pIC50 [4]: 6.75; pIC50 [5]: 6.77
11 | Cc1c(C(=O)NCCCN2CCN(C)CC2)c(-c2cccc(N3CCN(c4ccc(NS(=O)(=O)c5ccccc5)cc4)CC3)c2)c(-c2ccc(Cl)cc2)n1C | 5.43 |  |  | 
12 | CCOc1cccc(S(=O)(=O)Nc2ccc(N3CCN(c4cccc(-c5c(C(=O)NCCCN6CCN(C)CC6)c(C)n(C)c5-c5ccc(Cl)cc5)c4)CC3)cc2)c1 | 5.44 |  |  | 
13 | Cc1c(C(=O)NCCCN2CCN(C)CC2)c(-c2cccc(N3CCN(c4ccc(NS(=O)(=O)c5cccc(OC(C)C)c5)cc4)CC3)c2)c(-c2ccc(Cl)cc2)n1C | 5.98 |  |  | 
14 | CN(C)CC[C@H](CSc1ccccc1)Nc1ccc(S(=O)(=O)NC(=O)c2ccc(N3CCN(Cc4ccccc4-c4ccc(Cl)cc4)CC3)cc2)cc1[N+](=O)[O-] [ABT 737] |  |  |  | Activity [6]: Dose-dependent effect; Activity [7]: >50%
15 | CCS(=O)(=O)c1cccc(S(=O)(=O)Nc2ccc(N3CCN(c4cccc(-c5c(C(=O)NCCCN6CCN(C)CC6)c(C)n(C)c5-c5ccc(Cl)cc5)c4)CC3)cc2)c1 | 6.02 |  |  | 
16 | Cc1c(C(=O)O)c(-c2cccc(N3CCN(c4ccc(NS(=O)(=O)c5ccc(N[C@H](CCN6CCC6)CSc6ccccc6)c(S(=O)(=O)C(F)(F)F)c5)cc4)CC3)c2)c(-c2ccc(Cl)cc2)n1C | 7.78 | 8.77 | 8.12 | pIC50 [4]: 6.90; pIC50 [5]: 7.07
17 | CCc1cccc(S(=O)(=O)Nc2ccc(N3CCN(c4cccc(-c5c(C(=O)NCCCN6CCN(C)CC6)c(C)n(C)c5-c5ccc(Cl)cc5)c4)CC3)cc2)c1 | 5.71 |  |  | 
18 | Cc1c(C(=O)O)c(-c2cccc(N3CCN(c4ccc(NS(=O)(=O)c5ccc(N[C@H](CCN6CC(O)C6)CSc6ccccc6)c(S(=O)(=O)C(F)(F)F)c5)cc4)CC3)c2)c(-c2ccc(Cl)cc2)n1C | 7.98 | 8.77 | 8.11 | pIC50 [4]: 6.52; pIC50 [5]: 6.62
19 | Cc1c(C(=O)O)c(-c2cccc(N3CCN(c4ccc(NS(=O)(=O)c5ccc(N[C@H](CCN6CCCCC6)CSc6ccccc6)c(S(=O)(=O)C(F)(F)F)c5)cc4)CC3)c2)c(-c2ccc(Cl)cc2)n1C | 7.92 | 8.42 | 7.81 | pIC50 [4]: 6.77; pIC50 [5]: 6.88
20 | Cc1c(C(=O)O)c(-c2cccc(N3CCN(c4ccc(NS(=O)(=O)c5ccc(N[C@H](CCN6CCCC6)CSc6ccccc6)c(S(=O)(=O)C(F)(F)F)c5)cc4)CC3)c2)c(-c2ccc(Cl)cc2)n1C | 7.97 | 8.74 | 8.08 | pIC50 [4]: 6.97; pIC50 [5]: 7.06
21 | Cc1c(C(=O)O)c(-c2cccc(N3CCN(c4ccc(NS(=O)(=O)c5ccc(N[C@H](CCN6CCOCC6)CSc6ccccc6)c(S(=O)(=O)C(F)(F)F)c5)cc4)CC3)c2)c(-c2ccc(Cl)cc2)n1C | 7.97 | 7.85 | 7.26 | 
22 | CC1(C)CCC(c2ccc(Cl)cc2)=C(CN2CCN(c3ccc(C(=O)NS(=O)(=O)c4ccc(N[C@H](CCN5CCOCC5)CSc5ccccc5)c(S(=O)(=O)C(F)(F)F)c4)cc3)CC2)C1 [NAVITOCLAX] |  |  |  | Activity [8]: Active; Activity [6]: Dose-dependent effect; Activity [9]: Active; Activity [7]: >50%
23 | Cc1cccc(S(=O)(=O)Nc2ccc(N3CCN(c4cccc(-c5c(C(=O)NCCCN6CCN(C)CC6)c(C)n(C)c5-c5ccc(Cl)cc5)c4)CC3)cc2)c1 | 5.70 |  |  | 
24 | COc1cccc(S(=O)(=O)Nc2ccc(N3CCN(c4cccc(-c5c(C(=O)NCCCN6CCN(C)CC6)c(C)n(C)c5-c5ccc(Cl)cc5)c4)CC3)cc2)c1 | 5.66 |  |  | 
25 | CCCCn1c(C)c(C(=O)O)c(-c2cccc(N3CCN(c4ccc(NS(=O)(=O)c5ccc(N[C@H](CCN6CCC(O)CC6)CSc6ccccc6)c(S(=O)(=O)C(F)(F)F)c5)cc4)CC3)c2)c1-c1ccc(Cl)cc1 | 8.20 | 7.70 | 7.11 | pIC50 [4]: 7.01; pIC50 [5]: 6.89
26 | CCCn1c(C)c(C(=O)O)c(-c2cccc(N3CCN(c4ccc(NS(=O)(=O)c5ccc(N[C@H](CCN6CCC(O)CC6)CSc6ccccc6)c(S(=O)(=O)C(F)(F)F)c5)cc4)CC3)c2)c1-c1ccc(Cl)cc1 | 8.09 | 8.12 | 7.52 | pIC50 [4]: 6.98; pIC50 [5]: 6.89
27 | CCn1c(C)c(C(=O)O)c(-c2cccc(N3CCN(c4ccc(NS(=O)(=O)c5ccc(N[C@H](CCN6CCC(O)CC6)CSc6ccccc6)c(S(=O)(=O)C(F)(F)F)c5)cc4)CC3)c2)c1-c1ccc(Cl)cc1 | 8.22 | 8.92 | 8.27 | Activity [10]: Active; Activity [11]: > 10%; Activity [12]: Active; Activity [13]: 71%; Activity [14]: Active; Activity [15]: Active; Activity [16]: < 10%; MTD at 2 weeks [17]: 25 mg/kg; pIC50 [4]: 7.68; Activity [18]: Active; viability at 0.01 µM [19]: > 50%; Activity [20]: Active; pIC50 [5]: 7.66; Activity [6]: Dose-dependent effect
28 | Cc1c(C(=O)NCCCN2CCN(C)CC2)c(-c2cccc(N3CCN(c4ccc(NS(=O)(=O)c5cccc(S(C)(=O)=O)c5)cc4)CC3)c2)c(-c2ccc(Cl)cc2)n1C | 5.72 |  |  | 
